This is an account of results in ChEMBL document CHEMBL1146776, “Identification and optimization of novel partial agonists of neuromedin B receptor using parallel synthesis” (Bioorg Med Chem Lett, 2004).

Test [1] addresses T1, Neuromedin-B receptor (Homo sapiens, UniProt P28336). Kind of test: Affinity of [125I][D-Tyr0]-NMB to human Neuromedin B receptor expressed in HEK293 cells. It is filed as cell-based. Put shortly: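 Whole-cell competition binding on HEK293 cells stably transfected with hNMBR, 1 · 10⁶ cells per well in DMEM. Incubation 1 h at room temperature with 150 pM ¹²⁵I-[D-Tyr0]NMB (2200 Ci/mmol). Bound and free ligand separated by filtration; bound counts read by scintillation counting.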

A further test relates to HeLa. The experiment in a line: Cytotoxicity towards HeLa cells was determined. It is filed as functional, cell-based. Conditions: Homo sapiens.
Test [2] concerns the target T1, Neuromedin-B receptor. Kind of test: Agonistic activity was determined against human Neuromedin B receptor transfected in HEK293 cells as accumulation levels of inositol phosphate. It is filed as functional, cell-based. Put shortly:
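hNMBR-transfected HEK293 cells (2.5 · 10⁴) labelled overnight at 37 °C in high-glucose DMEM with 25 mM Hepes, 10% dialyzed FBS and myo-[³H]inositol. Compounds added in inositol-free DMEM with 0.3% BSA and 10 mM LiCl, 60 min, 37 °C. Lysis in 20 mM formic acid, 2 h, 4 °C. Inositol phosphates captured on SPA beads and counted next day.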

Broadly, the pIC50 is −log10 of the IC50, conventionally taken in molar units. A high value points to a small IC50. A word on the pEC50: it is −log10 of the EC50, conventionally taken in molar units. High values mean a small EC50, low ones a large EC50.

pEC50, pIC50: −log10 of the molar value. Where only a bound is given, the exact number is not on record here.

T1 sequence (P28336 whole entry): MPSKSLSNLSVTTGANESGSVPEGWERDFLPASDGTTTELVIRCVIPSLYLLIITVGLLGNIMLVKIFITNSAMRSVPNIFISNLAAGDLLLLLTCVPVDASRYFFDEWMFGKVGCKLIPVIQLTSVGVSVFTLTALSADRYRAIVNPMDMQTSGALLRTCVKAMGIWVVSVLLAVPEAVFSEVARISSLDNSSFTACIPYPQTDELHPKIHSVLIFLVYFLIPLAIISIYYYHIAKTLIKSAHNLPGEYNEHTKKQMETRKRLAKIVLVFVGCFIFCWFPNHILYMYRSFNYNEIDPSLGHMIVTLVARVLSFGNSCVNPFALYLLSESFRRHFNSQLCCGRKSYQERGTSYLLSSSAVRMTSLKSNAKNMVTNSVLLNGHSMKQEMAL

Turning to `COc1cccc2[nH]c3c(c12)CC(NC(=O)Nc1c(C(C)C)cccc1C(C)C)(C(=O)NCC1(c2ccccn2)CCCCC1)CC3` (single isomer, unassigned; (+)), the pIC50 against Neuromedin-B receptor [1] was 7.54; with HeLa, less than 4.30. On Neuromedin-B receptor [2], this compound showed a pEC50 of 7.75.
`CC(C)c1cccc(C(C)C)c1NC(=O)N[C@@](C)(Cc1c[nH]c2ccccc12)C(=O)NCC1(c2ccccn2)CCCCC1` showed a pIC50 on Neuromedin-B receptor [1] of 6.46.
Still for that read-out and setting: next, `CC(C)c1cccc(C(C)C)c1NC(=O)NC1(C(=O)NCC2(c3ccc(Cl)cc3)CC2)CCc2[nH]c3ccccc3c2C1` (stereo not given): less than 5.00.
On to `CC(C)c1cccc(C(C)C)c1NC(=O)NC1(C(=O)NCC2(c3ccccn3)CCCCC2)CCc2[nH]c3cc(F)ccc3c2C1F` (stereo not given), for which, at Neuromedin-B receptor [1], the pIC50 was 6.00.
`CC(=O)c1cccc(NC(=O)NC2(C(=O)NCC3(c4ccccn4)CCCCC3)CCc3[nH]c4ccccc4c3C2)c1` (stereo not given) gave a pIC50 against Neuromedin-B receptor [1] of 5.64.
Still for that read-out and setting: the result for `O=C(Nc1ccc([N+](=O)[O-])cc1)NC1(C(=O)NCC2(c3ccccn3)CCS(=O)(=O)CC2)CCc2[nH]c3ccccc3c2C1` (stereo not given) reads less than 5.00.
On to `COc1cccc2[nH]c3c(c12)CC(NC(=O)Nc1c(C(C)C)cccc1C(C)C)(C(=O)NCC1(c2ccccn2)CCCCC1)CC3` (stereo in doubt; 20), for which the negative-log IC50 (pIC50) on Neuromedin-B receptor [1] was 6.60. Further, the pEC50 at Neuromedin-B receptor [2] was 6.88.
As for `CC(C)(CNC(=O)C1(NC(=O)Nc2ccc([N+](=O)[O-])cc2)CCc2[nH]c3ccccc3c2C1)c1ccccn1` (stereo not given), the pIC50 against Neuromedin-B receptor [1] is 5.00.
With `CC(C)c1cccc(C(C)C)c1NC(=O)NC1(C(=O)NCC2(c3ccccn3)CCCCC2)CCc2[nH]c3ccccc3c2C1` (stereo not given), the pIC50 against Neuromedin-B receptor [1] was 6.49. For the same compound, the pEC50 at Neuromedin-B receptor [2] was 6.22.
At Neuromedin-B receptor [1], `O=C(NC1CCCCC1)NC1(C(=O)NCC2(c3ccccn3)CCCCC2)CCc2[nH]c3ccccc3c2C1` (stereo not given) gave a pIC50 of 5.41.
Same read-out and setting: the result for `O=C(Nc1ccc(OC(F)(F)F)cc1)NC1(C(=O)NCC2(c3ccccn3)CCCCC2)CCc2[nH]c3ccccc3c2C1` (stereo not given) reads 5.52; that for `NC(=O)NC1(C(=O)NCC2(c3ccccn3)CCCCC2)CCc2[nH]c3ccccc3c2C1` (stereo not given), less than 5.00.
Still for that read-out and setting: the result for `CC(C)c1cccc(C(C)C)c1NC(=O)NC1(C(=O)NCC(C)(C)c2ccccn2)CCc2[nH]c3ccccc3c2C1` (stereo not given) reads 5.38.
On Neuromedin-B receptor [1], `Cc1ccc2[nH]c3c(c2c1)C(C)C(NC(=O)Nc1c(C(C)C)cccc1C(C)C)(C(=O)NCC1(c2ccccn2)CCCCC1)CC3` (stereo in doubt; 23) gave a pIC50 of 6.10.
Same read-out and setting: next, `CC(C)c1cccc(C(C)C)c1NC(=O)NC1(C(=O)NCC2(c3ccccn3)CCCCC2)CCc2[nH]c3cccc([N+](=O)[O-])c3c2C1` (stereo not given): less than 5.00; `Cc1ccc2[nH]c3c(c2c1)C(C)C(NC(=O)Nc1c(C(C)C)cccc1C(C)C)(C(=O)NCC1(c2ccccn2)CCCCC1)CC3` (stereo in doubt; 22): 6.15.
Same read-out and setting: the result for `CC(C)c1cccc(C(C)C)c1NC(=O)NC1(C(=O)NCC2(c3ccccn3)CCCCC2)CCc2[nH]c3cccc(C(=O)O)c3c2C1` (stereo not given) reads less than 5.00.
On the same count and under the same terms, the result for `O=C(Nc1ccc([N+](=O)[O-])cc1)NC1(C(=O)NCCc2ccccn2)CCc2[nH]c3ccccc3c2C1` (stereo not given) reads less than 5.00.
At Neuromedin-B receptor [2], `COc1cccc2[nH]c3c(c12)CC(NC(=O)Nc1c(C(C)C)cccc1C(C)C)(C(=O)NCC1(c2ccccn2)CCCCC1)CC3` (single isomer, unassigned; (-)) gave a pEC50 of 5.71.
The compound `Cc1cccc(C)c1NC(=O)NC1(C(=O)NCC2(c3ccccn3)CCCCC2)CCc2[nH]c3ccccc3c2C1` (stereo not given) showed a pIC50 on Neuromedin-B receptor [1] of 5.26.
With `CC(C)c1cccc(C(C)C)c1NC(=O)NC1(C(=O)NCC2(c3ccccn3)CCCCC2)CCc2[nH]c3cccc(OC(F)(F)F)c3c2C1` (stereo not given), the pIC50 against Neuromedin-B receptor [1] is 5.72. Compared with the last compound, the pIC50 is 0.46 log units higher.
The same measure, in the same setting: next, `CC(C)c1cccc(C(C)C)c1NC(=O)NC1(C(=O)NCC2(c3ccccn3)CC2)CCc2[nH]c3ccccc3c2C1` (stereo not given): 5.47; `O=C(Nc1ccc(C(F)(F)F)cc1)NC1(C(=O)NCC2(c3ccccn3)CCCCC2)CCc2[nH]c3ccccc3c2C1` (stereo not given): 5.95.
On the same count and under the same terms, next, `CC(C)c1cccc(C(C)C)c1NC(=O)NC1(C(=O)NCC2(c3ccccn3)CCCCC2)CCc2[nH]c3cccc(C(F)(F)F)c3c2C1` (stereo not given): 5.44; `CC(C)c1cccc(C(C)C)c1NC(=O)NC1(C(=O)NCC2(c3ccccn3)CCCCC2)CCc2[nH]c3cc(Br)ccc3c2C1` (stereo not given): 5.67; `COc1ccccc1NC(=O)NC1(C(=O)NCC2(c3ccccn3)CCCCC2)CCc2[nH]c3ccccc3c2C1` (stereo not given): 5.06.
On Neuromedin-B receptor [1], `Cc1cccc2[nH]c3c(c12)CC(NC(=O)Nc1c(C(C)C)cccc1C(C)C)(C(=O)NCC1(c2ccccn2)CCCCC1)CC3` (stereo not given) had a pIC50 of 6.18. Compared with the last compound, the pIC50 is 1.12 log units higher.
On Neuromedin-B receptor [1], `CCOC(=O)c1cc(NC(=O)NC2(C(=O)NCC3(c4ccccn4)CCCCC3)CCc3[nH]c4ccccc4c3C2)cc(C(=O)OCC)c1` (stereo not given) had a pIC50 of 5.73.
Compound `Cc1cc([N+](=O)[O-])ccc1NC(=O)NC1(C(=O)NCC2(c3ccccn3)CCCCC2)CCc2[nH]c3ccccc3c2C1` (stereo not given) gave a pIC50 against Neuromedin-B receptor [1] of 6.21.
Same read-out and setting: the result for `CCNC(=O)NC1(C(=O)NCC2(c3ccccn3)CCCCC2)CCc2[nH]c3ccccc3c2C1` (stereo not given) reads less than 5.00; that for `O=C(Nc1ccc([N+](=O)[O-])cc1)NC1(C(=O)NCC2(c3ccccn3)CCCCC2)CCc2[nH]c3ccccc3c2C1` (stereo not given), 6.10.
